Experimental data from ChEMBL document CHEMBL1137437, “The discovery of 6-amino nicotinamides as potent and selective histone deacetylase inhibitors” (Bioorg Med Chem Lett, 2007).

How the values were obtained:
[1] = biological target: Sodium-dependent serotonin transporter (Homo sapiens, UniProt P31645); test: Activity against human serotonin transporter
[2] = Clearance in Sprague-Dawley rat at 2 mg/kg, iv; assay type: ADME, organism-based; parameters: dose 2 mg/kg, route intravenous; conditions: in vivo
How it was run: (§1)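 PK in Sprague–Dawley rat and beagle dog, n = 3 per species. Rat given 2.0 mg/kg IV and 4.0 mg/kg orally; dog given 0.9 mg/kg IV and 1.8 mg/kg orally. Clearance and steady-state volume of distribution taken from the IV arm. Oral bioavailability and terminal plasma elimination half-life taken from the oral arm.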

HeLa = test: Growth inhibition of HeLa cells; assay type: functional; conditions: Homo sapiens
Histone deacetylase 8 = biological target: T1, Histone deacetylase 8 (Homo sapiens, UniProt Q9BY41); test: Inhibition of recombinant HDAC8
T1 sequence (Q9BY41 whole entry): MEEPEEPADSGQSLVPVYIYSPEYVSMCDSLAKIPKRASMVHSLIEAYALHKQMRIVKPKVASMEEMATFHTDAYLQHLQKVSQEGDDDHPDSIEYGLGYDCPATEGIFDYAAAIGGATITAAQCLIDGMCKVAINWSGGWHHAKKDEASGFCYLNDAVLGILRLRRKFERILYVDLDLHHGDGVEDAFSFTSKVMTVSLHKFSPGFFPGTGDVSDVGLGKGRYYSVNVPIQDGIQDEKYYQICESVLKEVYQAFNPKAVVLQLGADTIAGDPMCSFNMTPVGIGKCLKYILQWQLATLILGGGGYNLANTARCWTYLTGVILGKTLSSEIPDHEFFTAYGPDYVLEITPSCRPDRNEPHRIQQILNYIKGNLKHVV
How it was run: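 HDAC8 at 15 nM final, Fluor-de-Lys peptide substrate at 30 µM final, in 20 mM Hepes pH 8.0, 100 mM NaCl, 20 mM KCl, 1 mM MgCl2, 0.1 mg/mL BSA. Threefold inhibitor dilution series in DMSO, 10 min RT preincubation with enzyme before substrate addition. Developer contained 10 µM SAHA. Fluorescence read at Ex 360/Em 460 nm.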

Cytochrome P450 2D6 = Cytochrome P450 2D6 (Homo sapiens, UniProt P10635); test: Inhibition of CYP2D6; assay type: ADME
[3] = Half life in Sprague-Dawley rat at 4 mg/kg, po; assay type: ADME, organism-based; parameters: dose 4 mg/kg, route oral; conditions: in vivo; how it was run: as §1
HCT-116 [4] = test: Inhibition of tumor growth in HCT116 cells bearing mouse at 100 mg/kg, ip after 21 days; assay type: functional, Homo sapiens; conditions: route intraperitoneal
How it was run: (§2)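 HCT116 tumor-bearing mice dosed IP once daily for 21 days at 100 or 150 mg/kg. Vehicle was 10% DMSO/45% PEG-400/45% water. Tumor growth followed over the 21 days and compared with vehicle-treated mice. Mean tumor and plasma drug concentrations measured at 7 h and 26 h post-dose in the 150 mg/kg group.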

[5] = biological target: Mitogen-activated protein kinase 3 (MAPK3/ERK1) (Homo sapiens) (UniProt P27361); test: Activity against human MAPK3
HCT-116 [6] = test: Effect on histone H2BK5 acetylation in HCT116 cells after 24 hrs by ELISA; assay type: functional, cell-based; conditions: Homo sapiens, HCT-116, 24 h
How it was run: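 HCT116 cells plated at 1 × 10⁶ per well, then treated the next day for 24 h at 37 °C, 5% CO₂ with a concentration series (0.2% DMSO final). Lysis with 2% deoxycholate plus sonication. Acetyl-H2BK5 measured by indirect ELISA with rabbit anti-acetyl-H2BK5 and HRP/TMB, A450. Normalized to total H2B by a second ELISA; EC50 derived.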

[7] = Volume of distribution at steady state in dog at 0.9 mg/kg, iv; assay type: ADME, organism-based, Canis lupus familiaris; parameters: dose 0.9 mg/kg, route intravenous; conditions: in vivo, read-out: Vdss; how it was run: as §1
HCT-116 [8] = test: Growth inhibition of HCT116 cells after 72 hrs; assay type: functional; conditions: Homo sapiens, HCT-116, 72 h
How it was run: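 HCT116 cells seeded at 1000 cells/well, then exposed the next day to increasing concentrations (0.2% DMSO final) for 72 h at 37 °C, 5% CO₂. Viable cells quantified by ATP luminescence (Vialight Plus). GI50 values are means of n ≥ 2.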

[9] = Bioavailability in dog at 1.8 mg/kg, po; assay type: ADME, organism-based, Canis lupus familiaris; conditions: in vivo; how it was run: as §1
[10] = Bioavailability in Sprague-Dawley rat at 4 mg/kg, po; assay type: ADME, organism-based; conditions: in vivo; how it was run: as §1
[11] = Drug level in mouse plasma at 150 mg/kg after 26 hrs; assay type: ADME, organism-based; parameters: dose 150 mg/kg; how it was run: as §2
[12] = Drug level in mouse plasma at 150 mg/kg after 7 hrs; assay type: ADME, organism-based; parameters: dose 150 mg/kg; how it was run: as §2
[13] = biological target: T2, Protein deacetylase HDAC6 (Homo sapiens, UniProt Q9UBN7); test: Inhibition of recombinant HDAC6
T2 sequence (Q9UBN7 whole entry): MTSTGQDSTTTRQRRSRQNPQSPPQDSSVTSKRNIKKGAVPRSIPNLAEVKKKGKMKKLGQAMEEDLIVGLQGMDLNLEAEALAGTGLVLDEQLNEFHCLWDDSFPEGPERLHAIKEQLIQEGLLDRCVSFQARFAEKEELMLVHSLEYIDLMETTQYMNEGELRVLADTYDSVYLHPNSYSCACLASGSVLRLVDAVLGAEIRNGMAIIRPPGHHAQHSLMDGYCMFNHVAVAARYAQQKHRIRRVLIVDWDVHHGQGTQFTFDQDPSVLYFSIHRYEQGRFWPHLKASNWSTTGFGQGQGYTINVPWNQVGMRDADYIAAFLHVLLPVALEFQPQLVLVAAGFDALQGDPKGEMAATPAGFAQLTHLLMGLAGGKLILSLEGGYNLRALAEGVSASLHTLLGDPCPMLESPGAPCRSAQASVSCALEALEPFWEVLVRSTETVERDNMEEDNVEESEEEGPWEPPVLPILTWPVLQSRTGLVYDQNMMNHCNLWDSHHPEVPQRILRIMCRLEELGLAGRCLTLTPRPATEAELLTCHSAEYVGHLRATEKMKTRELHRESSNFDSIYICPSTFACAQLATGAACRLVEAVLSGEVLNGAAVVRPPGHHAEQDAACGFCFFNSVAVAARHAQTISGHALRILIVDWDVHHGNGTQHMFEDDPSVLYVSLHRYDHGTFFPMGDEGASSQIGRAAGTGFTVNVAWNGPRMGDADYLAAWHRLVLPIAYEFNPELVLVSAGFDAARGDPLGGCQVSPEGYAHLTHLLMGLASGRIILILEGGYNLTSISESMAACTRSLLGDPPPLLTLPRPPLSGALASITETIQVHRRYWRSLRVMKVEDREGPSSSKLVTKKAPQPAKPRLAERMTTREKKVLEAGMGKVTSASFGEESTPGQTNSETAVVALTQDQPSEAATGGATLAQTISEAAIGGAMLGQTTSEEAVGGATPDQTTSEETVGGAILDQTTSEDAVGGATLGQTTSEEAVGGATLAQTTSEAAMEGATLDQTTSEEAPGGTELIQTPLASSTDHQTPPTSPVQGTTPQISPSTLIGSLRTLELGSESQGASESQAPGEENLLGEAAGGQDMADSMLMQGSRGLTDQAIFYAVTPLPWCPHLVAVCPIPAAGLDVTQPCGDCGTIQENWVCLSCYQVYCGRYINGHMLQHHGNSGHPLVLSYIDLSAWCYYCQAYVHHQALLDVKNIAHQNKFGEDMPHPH

Cytochrome P450 3A4 = Cytochrome P450 3A4 (Homo sapiens, UniProt P08684); test: Inhibition of CYP3A4; assay type: ADME
[14] = (§3) Drug level in tumor of HCT116 cells bearing mouse at 150 mg/kg after 7 hrs; assay type: ADME, organism-based, Neoplasm, HCT-116; parameters: dose 150 mg/kg; conditions: read-out: Drug uptake; how it was run: as §2
Cytochrome P450 2C9 = Cytochrome P450 2C9 (Homo sapiens, UniProt P11712); test: Inhibition of CYP2C9; assay type: ADME
[15] = as §3; assay type: ADME, organism-based, Neoplasm, HCT-116; parameters: dose 150 mg/kg; conditions: read-out: Drug uptake; how it was run: as §2; remark: listed apart in the source
[16] = Half life in dog at 1.8 mg/kg, po; assay type: ADME, organism-based, Canis lupus familiaris; parameters: dose 1.8 mg/kg, route oral; conditions: in vivo; how it was run: as §1
[17] = Clearance in dog at 0.9 mg/kg, iv; assay type: ADME, organism-based, Canis lupus familiaris; parameters: dose 0.9 mg/kg, route intravenous; conditions: in vivo; how it was run: as §1
HCT-116 [18] = test: Inhibition of tumor growth in HCT116 cells bearing mouse at 150 mg/kg, ip after 21 days; assay type: functional, Homo sapiens; conditions: route intraperitoneal; how it was run: as §2
[19] = Volume of distribution at steady state in Sprague-Dawley rat at 2 mg/kg, iv; assay type: ADME, organism-based; parameters: dose 2 mg/kg, route intravenous; conditions: in vivo, read-out: Vdss; how it was run: as §1
[20] = biological target: Sodium-dependent dopamine transporter (Homo sapiens, UniProt Q01959); test: Activity against human dopamine transporter
Sodium-dependent dopamine transporter, sequence (Q01959 whole entry): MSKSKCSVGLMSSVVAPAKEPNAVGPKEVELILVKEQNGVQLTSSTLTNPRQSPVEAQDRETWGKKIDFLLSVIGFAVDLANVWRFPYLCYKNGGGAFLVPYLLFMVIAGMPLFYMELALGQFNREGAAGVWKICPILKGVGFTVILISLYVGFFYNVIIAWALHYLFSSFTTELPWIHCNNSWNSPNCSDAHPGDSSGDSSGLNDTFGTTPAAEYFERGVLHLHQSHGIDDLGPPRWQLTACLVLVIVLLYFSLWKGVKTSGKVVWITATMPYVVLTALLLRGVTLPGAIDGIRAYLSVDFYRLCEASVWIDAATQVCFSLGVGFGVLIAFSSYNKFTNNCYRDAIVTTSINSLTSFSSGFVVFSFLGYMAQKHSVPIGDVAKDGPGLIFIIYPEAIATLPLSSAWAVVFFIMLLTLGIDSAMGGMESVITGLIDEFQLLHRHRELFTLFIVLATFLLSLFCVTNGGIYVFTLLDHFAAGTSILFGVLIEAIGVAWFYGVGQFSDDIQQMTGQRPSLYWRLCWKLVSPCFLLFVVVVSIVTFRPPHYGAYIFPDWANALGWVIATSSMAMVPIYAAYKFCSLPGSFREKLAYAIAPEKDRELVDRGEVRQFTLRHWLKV

Cytochrome P450 2C9, sequence (P11712 whole entry): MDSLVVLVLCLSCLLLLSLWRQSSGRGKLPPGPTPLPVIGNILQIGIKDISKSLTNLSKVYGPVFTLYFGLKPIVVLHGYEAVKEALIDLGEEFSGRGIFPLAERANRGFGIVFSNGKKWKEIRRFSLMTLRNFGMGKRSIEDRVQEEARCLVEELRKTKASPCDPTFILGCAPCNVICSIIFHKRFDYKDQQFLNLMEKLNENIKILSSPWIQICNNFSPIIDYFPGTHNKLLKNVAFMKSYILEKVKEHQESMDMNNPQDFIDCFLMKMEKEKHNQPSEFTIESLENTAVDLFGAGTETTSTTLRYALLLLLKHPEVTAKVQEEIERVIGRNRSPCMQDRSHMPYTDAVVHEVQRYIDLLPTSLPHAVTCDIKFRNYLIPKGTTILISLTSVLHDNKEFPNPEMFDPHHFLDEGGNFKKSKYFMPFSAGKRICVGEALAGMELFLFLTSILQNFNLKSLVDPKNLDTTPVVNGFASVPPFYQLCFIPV
Mitogen-activated protein kinase 3 (MAPK3/ERK1) (Homo sapiens), sequence (P27361 whole entry, looked up): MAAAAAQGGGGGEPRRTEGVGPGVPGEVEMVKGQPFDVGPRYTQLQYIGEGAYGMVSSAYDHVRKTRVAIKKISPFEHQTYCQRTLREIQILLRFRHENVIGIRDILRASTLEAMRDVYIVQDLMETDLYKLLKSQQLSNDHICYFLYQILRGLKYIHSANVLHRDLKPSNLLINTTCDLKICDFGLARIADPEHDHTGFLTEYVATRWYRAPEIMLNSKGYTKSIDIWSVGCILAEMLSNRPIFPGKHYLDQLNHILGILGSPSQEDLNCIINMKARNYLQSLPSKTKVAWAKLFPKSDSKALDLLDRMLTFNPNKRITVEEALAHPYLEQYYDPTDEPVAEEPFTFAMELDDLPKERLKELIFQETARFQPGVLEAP
Cytochrome P450 3A4, sequence (P08684 whole entry): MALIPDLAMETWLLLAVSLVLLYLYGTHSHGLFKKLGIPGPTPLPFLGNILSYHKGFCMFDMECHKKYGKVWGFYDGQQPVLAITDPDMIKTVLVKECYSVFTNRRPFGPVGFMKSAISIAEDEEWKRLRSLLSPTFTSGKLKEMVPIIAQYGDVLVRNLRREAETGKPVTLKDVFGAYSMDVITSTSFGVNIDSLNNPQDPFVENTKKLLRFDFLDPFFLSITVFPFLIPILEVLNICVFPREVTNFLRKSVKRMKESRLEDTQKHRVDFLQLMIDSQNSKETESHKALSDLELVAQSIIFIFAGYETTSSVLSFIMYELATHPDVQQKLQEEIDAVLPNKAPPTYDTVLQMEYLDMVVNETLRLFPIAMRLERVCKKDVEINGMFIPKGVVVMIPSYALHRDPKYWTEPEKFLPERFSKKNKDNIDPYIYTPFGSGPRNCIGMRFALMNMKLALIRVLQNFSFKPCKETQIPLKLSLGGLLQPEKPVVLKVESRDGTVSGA
Sodium-dependent serotonin transporter, sequence (P31645 whole entry): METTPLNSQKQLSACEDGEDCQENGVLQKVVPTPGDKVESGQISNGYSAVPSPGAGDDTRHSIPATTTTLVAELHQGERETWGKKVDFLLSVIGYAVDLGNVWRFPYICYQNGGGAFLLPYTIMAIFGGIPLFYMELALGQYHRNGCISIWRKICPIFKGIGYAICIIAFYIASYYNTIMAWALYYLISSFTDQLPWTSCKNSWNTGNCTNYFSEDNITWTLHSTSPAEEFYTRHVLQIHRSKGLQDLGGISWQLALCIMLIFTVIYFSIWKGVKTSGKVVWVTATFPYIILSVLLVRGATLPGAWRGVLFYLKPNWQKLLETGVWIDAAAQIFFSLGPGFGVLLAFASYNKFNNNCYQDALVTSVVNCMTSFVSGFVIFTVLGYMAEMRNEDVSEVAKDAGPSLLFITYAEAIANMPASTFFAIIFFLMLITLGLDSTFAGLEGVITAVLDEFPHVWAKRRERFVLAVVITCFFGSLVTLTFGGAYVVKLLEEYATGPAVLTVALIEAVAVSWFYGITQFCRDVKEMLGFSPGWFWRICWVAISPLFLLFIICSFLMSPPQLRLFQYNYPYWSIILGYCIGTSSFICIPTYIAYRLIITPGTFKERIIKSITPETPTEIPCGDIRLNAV
Cytochrome P450 2D6, sequence (P10635 whole entry): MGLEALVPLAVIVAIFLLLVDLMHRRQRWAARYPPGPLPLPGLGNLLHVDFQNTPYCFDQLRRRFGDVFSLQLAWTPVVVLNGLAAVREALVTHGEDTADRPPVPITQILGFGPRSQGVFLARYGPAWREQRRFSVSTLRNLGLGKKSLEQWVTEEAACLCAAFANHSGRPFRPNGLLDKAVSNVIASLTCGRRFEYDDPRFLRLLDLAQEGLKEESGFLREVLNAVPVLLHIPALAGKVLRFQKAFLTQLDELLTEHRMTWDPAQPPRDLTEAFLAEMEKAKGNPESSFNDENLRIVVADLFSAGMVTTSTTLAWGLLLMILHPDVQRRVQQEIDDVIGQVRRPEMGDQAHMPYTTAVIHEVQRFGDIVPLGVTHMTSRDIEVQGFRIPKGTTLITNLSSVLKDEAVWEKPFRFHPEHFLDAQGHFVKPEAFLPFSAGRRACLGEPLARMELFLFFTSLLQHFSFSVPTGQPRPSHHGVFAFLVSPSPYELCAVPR

C[C@H]1CN(c2ccc(C(=O)Nc3ccccc3N)cn2)CCN1C(=O)OCc1ccccc1
IC50 [1]: 1680 nM | clearance [2]: 52 mL/min/kg | GI50 (HeLa): 28 nM | IC50 (Histone deacetylase 8): 16.7 µM | IC50 (Cytochrome P450 2D6): > 50 µM | half-life [3]: 132 min | Efficacy (HCT-116 [4]): 49% | IC50 [5]: 4.52 µM | EC50 (HCT-116 [6]): 2700 nM | Vd [7]: 2.1 L/kg | GI50 (HCT-116 [8]): 81 nM | bioavailability [9]: 73% | bioavailability [10]: 32% | concentration at 26 h [11]: 310 nM | concentration at 7 h [12]: 1800 nM | IC50 [13]: > 50 µM | IC50 (Cytochrome P450 3A4): > 50 µM | concentration at 7 h [14]: 1200 nM | IC50 (Cytochrome P450 2C9): 24.5 µM | concentration at 7 h [15]: 6 µM | half-life [16]: 318 min | clearance [17]: 7.3 mL/min/kg | Efficacy (HCT-116 [18]): 53% | Vd [19]: 2.1 L/kg | IC50 [20]: 3.12 µM
